According to PubChem BioAssay AID624082 (The Scripps Research Institute Molecular Screening Center, 2012):
Activity calls are given as the source filed them.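 The calls were made as follows: active = MIC showing a fourfold drop that lands at or below 10 µM; inactive = fourfold-lowered MIC still above 10 µM.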

Columns and labels:
[1] = imipenem potentiation against NDM-1 K. pneumoniae, late-stage follow-up, VIM-2 MBL inhibitor project, BAA-2146, NDM-1 transformed, nonselective, MIC fold reduction (AID 624082); details: K. pneumoniae BAA-2146 NDM-1, imipenem synergy, growth MIC; measured here: max imipenem fold potentiation; stronger effect = higher value
Summary of the method: (§1)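 Test system: log-phase bacterial culture in a checkerboard broth microdilution; Buffer or medium: CAMHB; Also added: imipenem, two-fold titration series; Doses: test compound two-fold serial titration, crossed with imipenem titration; Incubation: ≥18 h aerobic incubation at 37 °C; Read-out basis: minimum inhibitory concentration called by CLSI criteria.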

[2] = test system: K. pneumoniae BAA-2146 NDM-1, imipenem synergy, growth MIC; test: as above
Summary of the method: as §1

Row | MIC [2] | Structure (SMILES) | fold potentiation [1]
1 | > 50 µM (inactive) | CN1CCN(NC(=O)CN2C(=O)/C(=C/c3c(Cl)ccc(C(F)(F)F)c3Cl)SC2=S)CC1 | 2
2 | > 50 µM (inactive) | CC(=O)N1CCN(NC(=O)CN2C(=O)/C(=C/c3c(Cl)cccc3Cl)SC2=S)CC1 | –
3 | > 50 µM (inactive) | CN1CCN(NC(=O)CN2C(=O)/C(=C/c3c(C(F)(F)F)ccc(Cl)c3Cl)SC2=S)CC1 | 2
4 | > 50 µM (inactive) | CN1CCN(C(=O)CN2C(=O)/C(=C/c3c(Cl)ccc(Cl)c3Cl)SC2=S)CC1 | –
5 | > 100 µM (inactive) | O=C(CN1C(=O)/C(=C/c2c(Cl)cccc2Cl)SC1=S)NCc1ccccn1 | –
6 | > 50 µM (inactive) | O=C(CN1C(=O)/C(=C/c2c(Cl)ccc(Cl)c2Cl)SC1=S)NCc1ccccn1 | –
7 | > 100 µM (inactive) | CN1CCN(NC(=O)CN2C(=O)/C(=C/c3c(Cl)cccc3Cl)SC2=S)CC1 | 2
8 | > 50 µM (inactive) | O=C(CN1C(=O)/C(=C/c2c(Cl)ccc(Cl)c2Cl)SC1=S)NN1CCNCC1 | 2
9 | > 100 µM (inactive) | O=C(O)CN1C(=O)/C(=C/c2c(Cl)cccc2Cl)SC1=S | –
10 | > 50 µM (inactive) | O=C(CN1C(=O)/C(=C/c2c(Cl)cccc2Cl)SC1=S)NN1CCN(C(=O)c2ccccc2)CC1 | –
11 | > 50 µM (inactive) | O=C(CN1C(=O)/C(=C/c2c(Cl)cccc2Cl)SC1=S)NN1CCN(Cc2ccccc2)CC1 | –
12 | > 100 µM (inactive) | CCN(CC)OC(=O)CN1C(=O)/C(=C/c2c(Cl)cccc2Cl)SC1=S | –
13 | > 50 µM (inactive) | O=C(O)CN1C(=O)/C(=C/c2c(F)cccc2C(F)(F)F)SC1=S | –
14 | > 50 µM (inactive) | CN1CCN(NC(=O)CN2C(=O)/C(=C/c3c(F)cccc3C(F)(F)F)SC2=S)CC1 | 2
15 | > 50 µM (inactive) | O=C(CN1C(=O)/C(=C/c2c(Cl)cccc2Cl)SC1=S)NN1CCNCC1 | –
16 | > 50 µM (inactive) | CN1CCN(NC(=O)CN2C(=O)/C(=C/c3c(Cl)ccc(Cl)c3Cl)SC2=S)CC1 | 2
17 | > 50 µM (inactive) | CN1CCN(NC(=O)CN2C(=O)/C(=C/c3c(F)cccc3Cl)SC2=S)CC1 | 2
18 | > 100 µM (inactive) | CC(C)(C)OC(=O)N1CCN(NC(=O)CN2C(=O)/C(=C/c3c(Cl)cccc3Cl)SC2=S)CC1 | –
19 | > 50 µM (inactive) | CC(C)(C)OC(=O)N1CCN(NC(=O)CN2C(=O)/C(=C/c3c(Cl)ccc(Cl)c3Cl)SC2=S)CC1 | –
20 | > 50 µM (inactive) | O=C(CN1C(=O)/C(=C/c2c(Cl)ccc(Cl)c2Cl)SC1=S)NN1CCCCC1 | –
21 | > 50 µM (inactive) | CC(C)N1CCN(NC(=O)CN2C(=O)/C(=C/c3c(Cl)cccc3Cl)SC2=S)CC1 | –
